Results on 14 compounds are retold here after paper PMC11986672 (RSC Medicinal Chemistry, 2025).

For data set [1], the system named is human endometrial cancer (HEC1A) cells. The data set is described as follows: MTT cytotoxicity assay, HEC1A. The format is cell-based. The conditions noted are these: for IC50: Homo sapiens, HEC-1-A, 48 h, read-out: HEC1A IC50, MTT cell viability, 48 h, n = 3 biological repeats; for Selectivity ratio: IC50 MAD11 divided by IC50 HEC1A. In outline: (§1)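 HEC1A (5000/well) and MAD11 (2500/well) cells were seeded and held overnight at 37 °C. Test compound was reconstituted in DMSO and serially diluted in medium to final 160, 80, 40, 20, 10, 5, 2.5 and 1.25 μM, in triplicate, with matched DMSO in all wells. After 48 h, MTT was added for 3 h, formazan solubilised (4 mM HCl, 0.1% NP-40, isopropanol) and absorbance read at 590/620 nm. IC50 was taken against vehicle controls; selectivity = MAD11 IC50 / HEC1A IC50.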
In general terms: Formazan colour is commonly taken as a measure of viable cells.

Data set [2] concerns noncancerous human endometrial stromal (MAD11) cells. The data set is described as follows: MTT cytotoxicity assay, MAD11. The format is cell-based. Particulars: MAD11, 48 h, read-out: MAD11 IC50. In outline: as §1
A further data set relates to HEC1A cancer cells. The data set can be described thus: Oxygen consumption rate assay. Particulars: over 120 minutes, compared to vehicle (DMSO) control, 21 at 20 μM. Type of data set: cell-based, human. The method in brief: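 Seahorse XF96 OCR assay. HEC1A cells (15 000/well) adhered 24 h in DMEM, 10% FBS, penicillin/streptomycin at 37 °C, 5% CO₂. Medium was then swapped for unbuffered phenol-red-free DMEM (25 mM glucose, 4 mM glutamine, 1 mM pyruvate, pH 7.4), with 40 min degassing at 37 °C without CO₂. Three baseline reads preceded compound injection; 11 cycles (3 min wait, 3 min mix, 2 min measure) followed. OCR was normalised to the third baseline reading; DMSO served as vehicle control.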

In data set [3] the test system is CALU-1 (lung squamous cell carcinoma). The data set is described as follows: MTT cytotoxicity assay, CALU-1. Type of data set: cell-based. Particulars: Homo sapiens, Calu-1, read-out: Mean IC50 CALU-1. The method in brief: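 Uses the HEC1A MTT protocol: test compound in DMSO, diluted to final 160 down to 1.25 μM in two-fold steps, in triplicate, with equal DMSO in controls. […] CALU-1 was cultured in MEM in place of DMEM. […]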

Data set [4] has as its system HEC1A endometrial cancer cells. The data set is described as follows: Thiol rescue experiment. The format is cell-based, human. Particulars: for rescue of cytotoxicity by NAC and GSH pre-treatment: NAC or GSH 2 mM for 40 min; for IC50: Homo sapiens, HEC-1-A; for ΔIC50 (+GSH): IC50 with GSH minus IC50 of compound alone; for ΔIC50 (+NAC): IC50 with NAC minus IC50 of compound alone. In outline:
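HEC1A cells were seeded on day 1 (5000/well). On day 2 they were pre-treated 40 min with NAC or GSH, 2 mM in medium neutralised to pH 7.4. Test compound was then added (final 160–1.25 μM serial dilutions, triplicate, equal DMSO), with 48 h incubation. The MTT readout (3 h, absorbance 590/620 nm) followed. IC50 was compared with cells given no thiol.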

For data set [5] the following is noted: 10 mg kg−1 via oral gavage in C57BL/6 mice; cited from earlier work.
A short description of data set [6]: Pharmacokinetic profiling in vivo. Also noted: species or system C57BL/6 mice.

“And” between values parts separate entries of the source, which are not always exact repeats. Identical values can stand only once. “Also recorded” adds a separate entry of the source. Like-named read-outs stand apart in the source and are kept apart here. A value given as a limit tells only on which side of the number the result lay.

As usually defined, the IC50 is the concentration at which inhibition is half-maximal. Regarding `O=C1C(Cl)=C(NCCCN2CCCCC2)C(=O)c2ccccc21` [Compound 21, 2-Chloro-3-((3-(piperidin-1-yl)propyl)amino)-[1,4]-naphthoquinone], the IC50 turned out to be 1.83 µM in data set [1]; 4.79 µM in data set [2]; 4.7 µM in data set [3]; 16 µM in data set [4] (read-out: +GSH IC50 ± SEM); 13 µM in data set [4] (read-out: +NAC IC50); 1.83 µM in data set [4] (read-out: Alone IC50). In addition, the Selectivity ratio in data set [1] is reported as 2.62. Besides, the “maximum OCR increase” value in the data set with HEC1A cancer cells was “approximately 280%”. In data set [4] (HEC1A, GSH 2 mM), the “decrease of potency with GSH pre-treatment (times)” value is listed as 8.7 times. Also, the “decrease of potency with NAC pre-treatment (times)” value in data set [4] (HEC1A, NAC 2 mM) stood at 7.1 times. Further, the “rescue of cytotoxicity by NAC and GSH pre-treatment” value (“rescue of cytotoxicity” for short) in data set [4] (HEC1A) is “partially rescued”. The “ΔIC50 (+GSH)” value in data set [4] is recorded as “+14.17 μM”. Besides, the “ΔIC50 (+NAC)” value in data set [4] is given as “+11.17 μM”.
Usually half-life stands for the time needed for the level to fall by half in the phase considered. Turning to `O=C1C(Cl)=C(NCCN2CCOCC2)C(=O)c2ccccc21` [BH10, 2-chloro-3-[(2-morpholin-4-ylethyl)amino]naphthalene-1,4-dione, reference compound], the IC50 in data set [1] was 10.2 µM; in data set [2], 25.6 µM; in data set [3] it was 16.7 µM; in data set [4] (read-out: +GSH IC50 ± SEM), above 80 µM; in data set [4] (read-out: +NAC IC50) it was 58 µM. Moreover, in data set [1], the Selectivity ratio stood at 2.51. Also, the half-life in data set [5] is on record as 21.6 min. The “maximum OCR increase” value with HEC1A cancer cells is reported as “up to 200%”. Also, in data set [4] (HEC1A), the “rescue of cytotoxicity” value is on record as “rescued”. In addition, in data set [4], the “ΔIC50 (+GSH)” value is “>+69.78 μM”. Also, the “ΔIC50 (+NAC)” value in data set [4] was “+47.78 μM”.
Take `O=C1C(Br)=C(NCCCN2CCOCC2)C(=O)c2ccccc21` [Compound 9, 2-Bromo-3-((3-morpholinopropyl)amino)-[1,4]-naphthoquinone]: the results for the IC50 in data set [1] and in data set [2] were 4.16 µM and 12.1 µM, respectively. Besides, the Selectivity ratio in data set [1] was 2.90.
Take `O=C1C(Br)=C(NCCN2CCOCC2)C(=O)c2ccccc21` [Compound 8, 2-Bromo-3-((2-(4-morpholinyl)ethyl)amino)-[1,4]-naphthoquinone]: the IC50 in data set [1] is 9.55 µM; in data set [2], 20.5 µM. Further, the Selectivity ratio in data set [1] is 2.15.
The matching figures for `CN(C)CCCNC1=C(Cl)C(=O)c2ccccc2C1=O` [Compound 22, 2-Chloro-3-((3-(dimethylamino)propyl)amino)naphthalene-1,4-dione]: 2.36 µM, 5.27 µM and 2.23.
The matching figures for `O=C1C(Br)=C(NCCCN2CCCCC2)C(=O)c2ccccc21` [Compound 10, 2-Bromo-3-((3-(piperidin-1-yl)propyl)amino)-[1,4]-naphthoquinone]: 1.24 µM, 3.27 µM and 2.64.
The matching figures for `CN(C)CCNC1=C(Cl)C(=O)c2ccccc2C1=O` [Compound 12, 2-Chloro-3-((2-(dimethylamino)ethyl)amino)-[1,4]-naphthoquinone]: 1.57 µM, 2.87 µM and 1.83.
`CCOC(=O)CNC1=C(Cl)C(=O)c2ccccc2C1=O` [Compound 25, Ethyl (3-chloro-1,4-dioxo-1,4-dihydronaphthalen-2-yl)glycinate]: in data set [1], the IC50 is 20 µM and the Selectivity ratio worked out at 1.00. Further, in data set [2], the IC50 was found to be 20.1 µM.
For `CCCc1nc2c(n1CCCN1CCCCC1)C(=O)c1ccccc1C2=O` [Compound 46, 1-(3-(Piperidin-1-yl)propyl)-2-propyl-1H-naphtho[2,3-d]imidazole-4,9-dione], the IC50 is 19 µM in data set [1] and above 40 µM in data set [2].
As for `O=C1C(Cl)=C(NCc2cn(-c3ccccc3)nn2)C(=O)c2ccccc21` [Compound 31, 2-Chloro-3-(((1-phenyl-1H-1,2,3-triazol-4-yl)methyl)amino)naphthalene-1,4-dione], in data set [1], the half-maximal inhibitory concentration (IC50) came to 19.5 µM and the Selectivity ratio came to 1.74. For the same compound, in data set [2], the half-inhibitory concentration (IC50) was 34 µM.
Consider `Cc1nc2c(n1CCCN1CCCCC1)C(=O)c1ccccc1C2=O` [Compound 44, 2-Methyl-1-(3-(piperidin-1-yl)propyl)-1H-naphtho[2,3-d]imidazole-4,9-dione], for which the IC50 in data set [1] amounted to 6.4 µM; in data set [2], 23 µM; in data set [3] it was 15.4 µM; in data set [4] (read-out: +GSH IC50 ± SEM), 7.4 µM; in data set [4] (read-out: +NAC IC50) it was 6.8 µM; in data set [4] (read-out: Alone IC50), 6.4 µM. Moreover, the Selectivity ratio in data set [1] was 3.6 and 3.59. Also, the half-life in data set [6] (C57BL/6, mouse, plasma, po, 20 mg/kg) is 26.8 min. Besides, the “half-life longer than BH10” value in data set [6] (oral administration, versus BH10 t1/2 = 21.6 min) was found to be 5.2 min. Besides, in the data set on HEC1A cancer cells, the “maximum OCR increase” value came to 130%. For the same compound, the “rescue of cytotoxicity” value in data set [4] (HEC1A) was “did not rescue; also recorded: unaffected”. The “ΔIC50 (+GSH)” value in data set [4] is “+1.00 μM”. Besides, in data set [4], the “ΔIC50 (+NAC)” value is listed as “+0.40 μM”.
On to `CCc1nc2c(n1CCCN1CCCCC1)C(=O)c1ccccc1C2=O` [Compound 45, 2-Ethyl-1-(3-(piperidin-1-yl)propyl)-1H-naphtho[2,3-d]imidazole-4,9-dione], for which the IC50 in data set [1] was 12 µM; in data set [2] it was 35 µM. Also, the Selectivity ratio in data set [1] amounted to 2.92.
`C#CCNC1=C(Cl)C(=O)c2ccccc2C1=O` [Compound 24, 2-Chloro-3-(prop-2-yn-1-ylamino)naphthalene-1,4-dione]: the 50% inhibitory concentration (IC50) stood at 21.9 µM in data set [1] and 22.4 µM in data set [2]. Further, the Selectivity ratio in data set [1] is 1.02.
The matching figures for `CCCCc1nc2c(n1CCCN1CCCCC1)C(=O)c1ccccc1C2=O` [Compound 47, 2-Butyl-1-(3-(piperidin-1-yl)propyl)-1H-naphtho[2,3-d]imidazole-4,9-dione]: 14 µM, 24 µM and 1.80.
